Assay results from ChEMBL document CHEMBL1145782, “Systematic development of high affinity bis(ammonio)alkane-type allosteric enhancers of muscarinic ligand binding” (J Med Chem, 2003).

Columns and labels:
[1] = target: T1, Muscarinic acetylcholine receptor M2 (Sus scrofa) (UniProt P06199); assay: Tested for binding of [3H]N-methylscopolamine ([3H]NMS) at porcine heart ventricle muscarinic acetylcholine receptor M2 expressed as -logKa.
T1 sequence (whole entry): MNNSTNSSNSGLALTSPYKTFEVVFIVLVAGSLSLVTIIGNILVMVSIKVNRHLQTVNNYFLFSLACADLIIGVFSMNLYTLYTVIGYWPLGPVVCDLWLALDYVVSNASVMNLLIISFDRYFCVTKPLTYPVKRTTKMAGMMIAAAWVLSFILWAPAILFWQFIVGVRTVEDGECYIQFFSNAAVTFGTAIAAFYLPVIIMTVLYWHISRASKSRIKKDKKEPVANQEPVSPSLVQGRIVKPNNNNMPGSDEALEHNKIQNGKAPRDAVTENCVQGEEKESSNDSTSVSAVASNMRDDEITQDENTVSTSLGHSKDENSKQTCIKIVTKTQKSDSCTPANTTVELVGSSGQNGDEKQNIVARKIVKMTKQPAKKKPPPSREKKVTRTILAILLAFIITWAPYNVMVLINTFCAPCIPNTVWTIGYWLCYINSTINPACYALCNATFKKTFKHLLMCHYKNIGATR
How it was run: (§1)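 Pig heart ventricle homogenates in 2.7 mM MgHPO4, 45 mM Tris-HCl, pH 7.3, 37 °C; [3H]NMS 0.20 nM with increasing test compound concentrations; incubation 180–530 min, calculated to reach equilibrium. Nonspecific binding with 1 μM atropine; bound label separated by rapid vacuum filtration onto glass filters and counted by liquid scintillation. Affinities for free and NMS-occupied receptor derived from binding curves.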

[2] = target: T1, Muscarinic acetylcholine receptor M2 (Sus scrofa); assay: Binding affinity for [3H]NMS-occupied muscarinic acetylcholine receptor M2 from porcine heart ventricle.; how it was run: as §1
[3] = target: T1, Muscarinic acetylcholine receptor M2 (Sus scrofa); assay: Cooperativity factor pAlpha at porcine heart ventricle muscarinic acetylcholine receptor M2.; how it was run: as §1
[4] = target: T2, Muscarinic acetylcholine receptor M2 (Sus scrofa, UniProt P06199); assay: Effective concentration required to inhibit dissociation of [3H]NMS from porcine heart ventricles muscarinic acetylcholine receptor M2.
T2 sequence (P06199 whole entry): T1 sequence (whole entry)
How it was run: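 [3H]NMS dissociation in pig heart ventricle homogenates, Mg/Tris buffer pH 7.3, 37 °C. Membranes equilibrated 30 min with 0.2 nM [3H]NMS, then 1 μM atropine added alone or with various test compound concentrations. Either complete time courses over 120 min or two-point measurement (0 and 10 min); monoexponential apparent k-1 by nonlinear regression; filtration and scintillation counting.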

Row | -logKa [1] | p alphaKa [2] | pAlpha [3] | EC50 [4] [µM] | Compound
1 | 8.12 | 6.74 | -1.38 | 0.398 | C[N+](C)(CCCCCC[N+](C)(C)CCCN1C(=O)C2C3c4ccccc4C(c4ccccc43)C2C1=O)CCCN1C(=O)C2C3c4ccccc4C(c4ccccc43)C2C1=O (stereo not given)
2 | 7.9 | 8.23 | 0.32 | 0.00759 | Cc1ccc2c(c1)C(=O)N(CCC[N+](C)(C)CCCCCC[N+](C)(C)CC(C)(C)CN1C(=O)c3cccc4cccc(c34)C1=O)C2=O
3 | 7.27 | 6.8 | -0.47 | 0.145 | C[N+](C)(CCCCCC[N+](C)(C)CCCN1C(=O)c2cc3ccccc3cc2C1=O)CCCN1C(=O)c2ccccc2C1=O
4 | 6.19 | 5.73 | -0.47 | 1.35 | C[N+](C)(CCCCCC[N+](C)(C)CCCN1C(=O)c2ccccc2C1=O)CCCN1C(=O)c2ccccc2C1=O
5 | 6.32 | 6.12 | -0.21 | 0.501 | C[N+](C)(CCCCCC[N+](C)(C)CCCN1C(=O)c2ccc(C(F)(F)F)cc2C1=O)CCCN1C(=O)c2ccccc2C1=O
6 | 6.25 | 5.66 | -0.59 | 1.62 | C[N+](C)(CCCCCC[N+](C)(C)CCCN1C(=O)c2nccnc2C1=O)CCCN1C(=O)c2ccccc2C1=O
7 | 7.41 | 7.44 | 0.03 | 0.0363 | Cc1ccc2c(c1)C(=O)N(CCC[N+](C)(C)CCCCCC[N+](C)(C)CC(C)(C)CN1C(=O)c3ccc(C)cc3C1=O)C2=O
8 | 7.21 | 7.38 | 0.17 | 0.0468 | Cc1ccc2c(c1)C(=O)N(CC(C)(C)C[N+](C)(C)CCCCCC[N+](C)(C)CC(C)(C)CN1C(=O)c3ccc(C)cc3C1=O)C2=O
9 | 7.62 | 6.77 | -0.85 | 0.204 | C[N+](C)(CCCCCC[N+](C)(C)CCCN1C(=O)c2cc3ccccc3cc2C1=O)CCCN1C(=O)c2cc3ccccc3cc2C1=O
10 | 6.73 | 6.42 | -0.31 | 0.324 | Cc1ccc2c(c1)C(=O)N(CCC[N+](C)(C)CCCCCC[N+](C)(C)CCCN1C(=O)c3ccccc3C1=O)C2=O
11 | 7.9 | 8.19 | 0.29 | 0.0141 | Cc1ccc2c(c1)C(=O)N(CC(C)(C)C[N+](C)(C)CCCCCC[N+](C)(C)CC(C)(C)CN1C(=O)c3cccc4cccc(c34)C1=O)C2=O
12 | 7.08 | 6.9 | -0.17 | 0.115 | C[N+](C)(CCCCCC[N+](C)(C)CCCN1C(=O)c2cc(Cl)c(Cl)cc2C1=O)CCCN1C(=O)c2ccccc2C1=O
13 | 7.38 | 6.49 | -0.89 | 0.302 | CC(C)(C)c1ccc2c(c1)C(=O)N(CCC[N+](C)(C)CCCCCC[N+](C)(C)CCCN1C(=O)c3ccc(C(C)(C)C)cc3C1=O)C2=O
14 | 7.2 | 7.07 | -0.13 | 0.0708 | Cc1ccc2c(c1)C(=O)N(CCC[N+](C)(C)CCCCCC[N+](C)(C)CC(C)(C)CN1C(=O)c3ccccc3C1=O)C2=O
15 | 7.41 | 7.97 | 0.56 | 0.0186 | CC(C)(CN1C(=O)c2ccccc2C1=O)C[N+](C)(C)CCCCCC[N+](C)(C)CC(C)(C)CN1C(=O)c2cccc3cccc(c23)C1=O
16 | 7.24 | 7.04 | -0.2 | 0.115 | C[N+](C)(CCCCCC[N+](C)(C)CCCN1C(=O)c2cccc3cccc(c23)C1=O)CCCN1C(=O)c2ccccc2C1=O
17 | 8.29 | 8.66 | 0.37 | 0.00437 | CC(C)(CN1C(=O)c2cccc3cccc(c23)C1=O)C[N+](C)(C)CCCCCC[N+](C)(C)CCCN1C(=O)c2ccccc2C1=O [NAPHMETHONIUM]
18 | 7.48 | 7.44 | -0.04 | 0.0363 | Cc1ccc2c(c1)C(=O)N(CC(C)(C)C[N+](C)(C)CCCCCC[N+](C)(C)CCCN1C(=O)c3cccc4cccc(c34)C1=O)C2=O

Row | -logKa [1] | p alphaKa [2] | pAlpha [3] | EC50 [4] [µM] | Compound
19 | 8.11 | 7.83 | -0.28 | 0.0138 | C[N+](C)(CCCCCC[N+](C)(C)CCCN1C(=O)c2cccc3cccc(c23)C1=O)CCCN1C(=O)c2cccc3cccc(c23)C1=O
20 | 6.83 | 6.57 | -0.29 | 0.229 | C[N+](C)(CCCCCC[N+](C)(C)CCCN1C(=O)c2cc(Cl)c(Cl)cc2C1=O)CCCN1C(=O)c2cc(Cl)c(Cl)cc2C1=O
21 | 6.73 | 6.9 | 0.17 | 0.12 | Cc1ccc2c(c1)C(=O)N(CC(C)(C)C[N+](C)(C)CCCCCC[N+](C)(C)CC(C)(C)CN1C(=O)c3ccccc3C1=O)C2=O
22 | 6.47 | 6.08 | -0.39 | 0.741 | C[N+](C)(CCCCCC[N+](C)(C)CCCN1C(=O)c2cc(F)c(F)cc2C1=O)CCCN1C(=O)c2cc(F)c(F)cc2C1=O
23 | 7.26 | 7.45 | 0.19 | 0.055 | Cc1ccc2c(c1)C(=O)N(CC(C)(C)C[N+](C)(C)CCCCCC[N+](C)(C)CCCN1C(=O)c3ccccc3C1=O)C2=O
24 | 7.51 | 8.04 | 0.53 | 0.00851 | CC(C)(CN1C(=O)c2cccc3cccc(c23)C1=O)C[N+](C)(C)CCCCCC[N+](C)(C)CC(C)(C)CN1C(=O)c2cccc3cccc(c23)C1=O
25 | 8.07 | 8.24 | 0.17 | 0.00776 | CC(C)(CN1C(=O)c2cccc3cccc(c23)C1=O)C[N+](C)(C)CCCCCC[N+](C)(C)CCCN1C(=O)c2cccc3cccc(c23)C1=O
26 | 6.9 | 6.86 | -0.04 | 0.135 | CC(C)(CN1C(=O)c2ccccc2C1=O)C[N+](C)(C)CCCCCC[N+](C)(C)CCCN1C(=O)c2ccccc2C1=O
27 | 5.44 | 5 | -0.44 | 6.31 | C[N+](C)(CCCCCC[N+](C)(C)CCCN1C(=O)c2nccnc2C1=O)CCCN1C(=O)c2nccnc2C1=O
28 | 8.01 | 7.79 | -0.22 | 0.0251 | Cc1ccc2c(c1)C(=O)N(CCC[N+](C)(C)CCCCCC[N+](C)(C)CCCN1C(=O)c3cccc4cccc(c34)C1=O)C2=O
29 | 7.28 | 7.28 | -0.005 | 0.0525 | CC(C)(CN1C(=O)c2ccccc2C1=O)C[N+](C)(C)CCCCCC[N+](C)(C)CCCN1C(=O)c2cccc3cccc(c23)C1=O
30 | 7.08 | 6.87 | -0.21 | 0.178 | CC(C)(CN1C(=O)c2ccccc2C1=O)C[N+](C)(C)CCCCCC[N+](C)(C)CC(C)(C)CN1C(=O)c2ccccc2C1=O
31 | 7.78 | 6.56 | -1.21 | 0.204 | C[N+](C)(CCCCCC[N+](C)(C)CCCN1C(=O)C2C3c4ccccc4C(c4ccccc43)C2C1=O)CCCN1C(=O)c2ccccc2C1=O (stereo not given)
32 | 7.25 | 6.43 | -0.81 | 0.309 | CC(C)(C)c1ccc2c(c1)C(=O)N(CCC[N+](C)(C)CCCCCC[N+](C)(C)CCCN1C(=O)c3ccccc3C1=O)C2=O
33 | 7.08 | 6.75 | -0.33 | 0.17 | Cc1ccc2c(c1)C(=O)N(CCC[N+](C)(C)CCCCCC[N+](C)(C)CCCN1C(=O)c3ccc(C)cc3C1=O)C2=O
34 | 6.68 | 6.31 | -0.37 | 0.457 | C[N+](C)(CCCCCC[N+](C)(C)CCCN1C(=O)c2cc(F)c(F)cc2C1=O)CCCN1C(=O)c2ccccc2C1=O
35 | 6.37 | 6.15 | -0.22 | 0.447 | C[N+](C)(CCCCCC[N+](C)(C)CCCN1C(=O)c2ccc(C(F)(F)F)cc2C1=O)CCCN1C(=O)c2ccc(C(F)(F)F)cc2C1=O
